# Measured values pooled from the literature.
# FPR1: fMet-Leu-Phe receptor (FPR1, Homo sapiens, UniProt P21462)
# CES2: Cocaine esterase (CES2, Homo sapiens, UniProt O00748)
# Oprk1: Kappa-type opioid receptor (Oprk1, Mus musculus, UniProt P33534)
# SLC6A2: Sodium-dependent noradrenaline transporter (SLC6A2, Homo sapiens, UniProt P23975)
Structure (SMILES),target,effect on,mode,method,setting,endpoint,value
O=C(CCNC(=O)CNC(=O)CC(c1ccccc1)(c1ccccc1)c1ccccc1)NC[C@H]1CCCN(Cc2ccc(F)cc2)C1,"Muscarinic acetylcholine receptor M5 (CHRM5, Homo sapiens, UniProt P08912)",ligand displacement,,radioligand,cell membranes,IC50,19.4 µM
Cc1cccc(-c2nnc(N[C@@H](Cc3ccc(C#N)cc3)C(=O)N3CCc4ccccc43)o2)c1,FPR1,calcium signal,agonist,,,EC50,19.4 µM
COc1cc2c(cc1OC)C(=O)/C(=C/c1ccc(C)c(C)c1)C2,CES2,enzyme activity,inhibitor,fluorescence,with preincubation,IC50,> 100 µM
CC(C)[C@@H](CN1CCc2ccccc2C1)NC(=O)c1cccc(-c2cccnc2)c1,Oprk1,ligand displacement,,radioligand,,Ki,6.15 µM
NCC(=O)O,"ltaA (Aeromonas jandaei, UniProt O07051)",binding,,absorbance,,Kd,11000 µM
CC(C)[C@@H](CN1CCc2ccccc2C1)NC(=O)c1ccc(F)cc1,Oprk1,ligand displacement,,radioligand,,Ki,36.2 µM
O=C(c1ccc(OCCN2CCCCC2)cc1)c1c(-c2ccc(O)cc2)sc2cc(O)ccc12,CES2,enzyme activity,inhibitor,fluorescence,with preincubation,IC50,> 100 µM
O=c1c(O[C@@H]2O[C@H](CO)[C@H](O)[C@H](O)[C@H]2O)c(-c2ccc(O)c(O)c2)oc2cc(O)cc(O)c12,"srtA (Staphylococcus aureus, UniProt Q2FV99)",binding,,SPR,,Kd,19.5 µM
COc1cc2c(cc1OC)C(=O)/C(=C/C1CCCCC1)C2,CES2,enzyme activity,inhibitor,fluorescence,with preincubation,IC50,2.42 µM
CC(C)[C@@H](CN1CCc2ccccc2C1)NC(=O)c1ccc([N+](=O)[O-])s1,Oprk1,ligand displacement,,radioligand,,Ki,9.06 µM
CCc1ccccc1/C=C1\Cc2cc(OC)c(OC)cc2C1=O,CES2,enzyme activity,inhibitor,fluorescence,with preincubation,IC50,1.48 µM
CNC(=O)[C@@]12C[C@@H]1[C@@H](n1cnc3c(NCc4cccc(Cl)c4)nc(C#Cc4ccc(Cl)s4)nc31)[C@H](O)[C@@H]2O,SLC6A2,ligand displacement,,radioligand,,Ki,2.3 µM
N#Cc1ccc(C[C@@H](Nc2c(Nc3ccc(Br)cc3)c(=O)c2=O)C(=O)N2CCc3ccccc32)cc1,FPR1,calcium signal,agonist,,,EC50,32.8 µM
CC(=O)[C@H]1CC[C@H]2[C@@H]3CC=C4C[C@@H](O)CC[C@]4(C)[C@H]3CC[C@]12C,CES2,enzyme activity,inhibitor,fluorescence,with preincubation,IC50,> 100 µM
CCOC(=O)[C@@]12C[C@@H]1[C@@H](n1cnc3c(NCCCCCc4ccccc4)nc(C#Cc4ccc(Cl)s4)nc31)[C@H](O)[C@@H]2O,SLC6A2,ligand displacement,,radioligand,,Ki,0.82 µM
COc1cc2c(cc1OC)C(=O)/C(=C/c1ccc(O)cc1)C2,CES2,enzyme activity,inhibitor,fluorescence,with preincubation,IC50,1.89 µM
CCOC(=O)[C@@]12C[C@@H]1[C@@H](n1ccc3c(NCCCCCc4ccccc4)nc(C#Cc4ccccc4)nc31)[C@H](O)[C@@H]2O,SLC6A2,ligand displacement,,radioligand,,Ki,0.47 µM
COc1cc2c(cc1OC)C(=O)/C(=C/c1ccc(C)cc1Cl)C2,CES2,enzyme activity,inhibitor,fluorescence,with preincubation,IC50,> 100 µM
CCOC(=O)[C@@]12C[C@@H]1[C@@H](n1cnc3c(NCCCCCCc4ccccc4)nc(C#Cc4ccc(Cl)s4)nc31)[C@H](O)[C@@H]2O,SLC6A2,ligand displacement,,radioligand,,Ki,5.4 µM
CN1C(=O)C(c2c(-c3ccc(Cl)cc3)[nH]c3c2c(=O)[nH]c(=O)n3C)c2ccccc21 (stereo not shown),"WD repeat-containing protein 91 (Homo sapiens, UniProt A4D1P6)",binding,,SPR,,Kd,2 µM
CNc1nc(C#Cc2ccc(Cl)s2)nc2c1ncn2[C@H]1[C@H](O)[C@H](O)[C@]2(C(=O)OC)C[C@H]12,SLC6A2,ligand displacement,,radioligand,,EC50,0.75 µM
CC(C)[C@H](CN1CCc2ccccc2C1)NC(=O)c1c(Cl)cncc1Cl,Oprk1,ligand displacement,,radioligand,,Ki,12.5 µM
CCOC(=O)[C@@]12C[C@@H]1[C@@H](n1cnc3c(NC4CC4)nc(C#Cc4ccc(Cl)s4)nc31)[C@H](O)[C@@H]2O,SLC6A2,ligand displacement,,radioligand,,Ki,3.7 µM
COc1cc2c(cc1OC)C(=O)/C(=C/c1cccc3ccccc13)C2,CES2,enzyme activity,inhibitor,fluorescence,with preincubation,IC50,15.3 µM
CCOC(=O)[C@@]12C[C@@H]1[C@@H](n1cnc3c(Nc4ccccc4)nc(C#Cc4ccc(Cl)s4)nc31)[C@H](O)[C@@H]2O,SLC6A2,ligand displacement,,radioligand,,Ki,2.3 µM
N#Cc1ccc(C[C@H](Nc2nnc(-c3cccc(F)c3)o2)C(=O)N2CCc3ccccc32)cc1,FPR1,calcium signal,agonist,,,EC50,30.2 µM
CNc1nc(C#Cc2ccc(Cl)s2)nc2c1ncn2[C@H]1[C@H](O)[C@H](O)[C@]2(CC#N)C[C@H]12,SLC6A2,ligand displacement,,radioligand,,EC50,3.9 µM
CC(=O)N[C@@H](C)c1cc(Cl)ccc1C1CCN(C(=O)[C@@H]2CN(C(C)(C)C)C[C@H]2c2ccc(F)cc2F)CC1,"Melanocortin receptor 4 (MC4R, Homo sapiens, UniProt P32245)",cAMP,agonist,,,EC50,0.0078 µM
